Measurements: ChEMBL document CHEMBL1649117, “GRL-02031, a novel nonpeptidic protease inhibitor (PI) containing a stereochemically defined fused cyclopentanyltetrahydrofuran potent against multi-PI-resistant human immunodeficiency virus type 1 in vitro” (Antimicrob Agents Chemother, 2009)

Assays:
[1] = tested on: Human immunodeficiency virus 1; experiment: Antiviral activity against HIV1 A harboring L10I/I15V/E35D/N37E/K45R/I54V/L63P/A71V/V82T/L90M/I93L/C95F in protease encoding region infected in human PHA-PBC assessed as inhibition of p24 Gag protein production by ELISA; assay type: functional, organism-based; settings: Human immunodeficiency virus 1, A
Summary of the method: (§1)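 Phytohemagglutinin-stimulated PBMs (10^6/ml) infected with 50 TCID50s of each primary isolate, cultured with or without drug in 10-fold serial dilutions. On day 7, supernatant p24 Gag was measured by automated chemiluminescent enzyme immunoassay. Triplicate.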

[2] = tested on: Human immunodeficiency virus 1; experiment: Ratio of EC50 for HIV1 B harboring L10I/I15V/E35D/N37E/K45R/I54V/L63P/A71V/V82T/L90M/I93L/C95F in protease encoding region to EC50 for HIV1 ERS104pre; assay type: functional
[3] = tested on: Human immunodeficiency virus 1; experiment: Ratio of EC50 for HIV1 C harboring L10I/I15V/K20R/L24I/M36I/M46L/I54V/I62V/L63P/K70Q/V82A/L89M in protease encoding region to EC50 for HIV1 ERS104pre; assay type: functional
[4] = tested on: Human immunodeficiency virus 1; experiment: Antiviral activity against HIV1 MOKW infected in human PHA-PBC assessed as inhibition of p24 Gag protein production by ELISA; assay type: functional, organism-based; settings: Human immunodeficiency virus 1, MOKW
Summary of the method: (§2)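 Phytohemagglutinin-stimulated PBMs (10^6/ml) infected with 50 TCID50s of each primary isolate, cultured with or without drug in 10-fold serial dilutions. On day 7, supernatant p24 Gag was measured by automated chemiluminescent enzyme immunoassay. […] Triplicate.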

[5] = tested on: Human immunodeficiency virus 1; experiment: Antiviral activity against HIV1 MM harboring L10I/K43T/M46L/I54V/L63P/A71V/V82A/L90M/Q92K in protease encoding region infected in human PHA-PBC assessed as inhibition of p24 Gag protein production by ELISA; assay type: functional, organism-based; settings: Human immunodeficiency virus 1, MM; summary of the method: as §2
[6] = tested on: Human immunodeficiency virus 1; experiment: Ratio of EC50 for HIV1 A harboring L10I/I15V/E35D/N37E/K45R/I54V/L63P/A71V/V82T/L90M/I93L/C95F in protease encoding region to EC50 for HIV1 ERS104pre; assay type: functional
[7] = tested on: Human immunodeficiency virus 1; experiment: Antiviral activity against HIV1 JSL harboring L10I/L24I/L33F/E35D/M36I/N37S/M46L/I54V/R57K/I62V/L63P/A71V/G73S/82A in protease encoding region infected in human PHA-PBC assessed as inhibition of p24 Gag protein production by ELISA; assay type: functional, organism-based; settings: Human immunodeficiency virus 1, JSL; summary of the method: as §2
[8] = tested on: Human immunodeficiency virus 1; experiment: Ratio of EC50 for HIV1 MM harboring L10I/K43T/M46L/I54V/L63P/A71V/V82A/L90M/Q92K in protease encoding region infected to EC50 for HIV1 ERS104pre; assay type: functional
[9] = tested on: Human immunodeficiency virus 1; experiment: Antiviral activity against HIV1 G harboring L10I/V11I/T12E/I15V/L19I/R41K/M46L/L63P/A71T/V82A/L90M in protease encoding region infected in human PHA-PBC assessed as inhibition of p24 Gag protein production by ELISA; assay type: functional, organism-based; settings: Human immunodeficiency virus 1, G; summary of the method: as §2
[10] = tested on: Human immunodeficiency virus 1; experiment: Ratio of EC50 for HIV1 JSL harboring L10I/L24I/L33F/E35D/M36I/N37S/M46L/I54V/R57K/I62V/L63P/A71V/G73S/82A in protease encoding region to EC50 for HIV1 ERS104pre; assay type: functional
[11] = tested on: Human immunodeficiency virus 1; experiment: Antiviral activity against HIV1 ERS104pre infected in human PHA-PBC assessed as inhibition of p24 Gag protein production by ELISA; assay type: functional, organism-based; settings: Human immunodeficiency virus 1, ERS104pre; summary of the method: as §1
[12] = tested on: Human immunodeficiency virus 1; experiment: Ratio of EC50 for HIV1 G harboring L10I/V11I/T12E/I15V/L19I/R41K/M46L/L63P/A71T/V82A/L90M in protease encoding region to EC50 for HIV1 ERS104pre; assay type: functional
[13] = tested on: Human immunodeficiency virus 1; experiment: Antiviral activity against HIV1 TM harboring L10I/K14R/R41K/M46L/I54V/L63P/A71V/V82A/L90M/I93L in protease encoding region infected in human PHA-PBC assessed as inhibition of p24 Gag protein production by ELISA; assay type: functional, organism-based; settings: Human immunodeficiency virus 1, TM; summary of the method: as §2
[14] = tested on: Human immunodeficiency virus 1; experiment: Antiviral activity against HIV1 C harboring L10I/I15V/K20R/L24I/M36I/M46L/I54V/I62V/L63P/K70Q/V82A/L89M in protease encoding region infected in human PHA-PBC assessed as inhibition of p24 Gag protein production by ELISA; assay type: functional, organism-based; settings: Human immunodeficiency virus 1, C; summary of the method: as §2
[15] = tested on: Human immunodeficiency virus 1; experiment: Antiviral activity against HIV1 B harboring L10I/I15V/E35D/N37E/K45R/I54V/L63P/A71V/V82T/L90M/I93L/C95F in protease encoding region infected in human PHA-PBC assessed as inhibition of p24 Gag protein production by ELISA; assay type: functional, organism-based; settings: Human immunodeficiency virus 1, B; summary of the method: as §2
[16] = tested on: Human immunodeficiency virus 1; experiment: Ratio of EC50 for HIV1 TM harboring L10I/K14R/R41K/M46L/I54V/L63P/A71V/V82A/L90M/I93L in protease encoding region to EC50 for HIV1 ERS104pre; assay type: functional
Summary of the method: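 PHA-stimulated PBMs (10^6/ml) infected with 50 TCID50s of primary HIV-1 isolate and cultured with 10-fold serial drug dilutions. Day 7 supernatant p24 Gag measured by chemiluminescent enzyme immunoassay. […] Triplicate. Ratio is resistant isolate EC50 over reference isolate EC50.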

SMILES: Cc1cn([C@H]2C[C@H](N=[N+]=[N-])[C@@H](CO)O2)c(=O)[nH]c1=O [ZIDOVUDINE]
- EC50 [1]: 120 nM
- Ratio EC50 [2]: 200
- Ratio EC50 [3]: 56
- EC50 [4]: 16 nM
- EC50 [5]: 450 nM
- Ratio EC50 [6]: 24
- EC50 [7]: 180 nM
- Ratio EC50 [8]: 90
- EC50 [9]: 600 nM
- Ratio EC50 [10]: 36
- EC50 [11]: 5 nM
- Ratio EC50 [12]: >120
- EC50 [13]: 890 nM
- EC50 [14]: 280 nM
- EC50 [15]: > 1000 nM
- Ratio EC50 [16]: 178
